Results taken from ChEMBL document CHEMBL1152541, “Staurosporine tethered peptide ligands that target cAMP-dependent protein kinase (PKA): optimization and selectivity profiling” (Bioorg Med Chem, 2009).
Values belong to the compound of their own block, whether it stands above or below them. *1 amine or outer side, *2 acyl side, *3 side chain or, on linkers, in order; H or OH if unused. Where a SMILES comes first, the peptide text is derived from it. Bridges are numbered along the chain shown (N, C = ends). [ ]: non-standard residue; d: D form. The star is where a group is joined. Staurosporine = CO[C@@H]1[C@H](N(C)*)C[C@H]2O[C@]1(C)n1c3ccccc3c3c4c(c5c6ccccc6n2c5c31)C(=O)NC4; Suc = O=C(CCC(=O)[*:2])[*:1]; Dap = NC[C@H](N)C(=O)O; βAla = NCCC(=O)O

What was measured:
[1] = target: Mitogen-activated protein kinase kinase kinase 4 (Homo sapiens) (UniProt Q9Y6R4); assay: Binding affinity to human MAP3K4 at 500 nM by cell-based competition binding assay relative to control in presence of DTT
Procedure, shortened: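 Competition binding screen (Ambit) across a panel of 90 kinases, scoring test ligand displacement of each kinase's binding relative to control. The screen ran under reducing conditions with 7.5 mM DTT.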

[2] = target: Epidermal growth factor receptor (Homo sapiens) (UniProt P00533); assay: Binding affinity to human EGFR at 500 nM by cell-based competition binding assay relative to control in presence of DTT
Chain of Epidermal growth factor receptor (Homo sapiens) (P00533 whole entry): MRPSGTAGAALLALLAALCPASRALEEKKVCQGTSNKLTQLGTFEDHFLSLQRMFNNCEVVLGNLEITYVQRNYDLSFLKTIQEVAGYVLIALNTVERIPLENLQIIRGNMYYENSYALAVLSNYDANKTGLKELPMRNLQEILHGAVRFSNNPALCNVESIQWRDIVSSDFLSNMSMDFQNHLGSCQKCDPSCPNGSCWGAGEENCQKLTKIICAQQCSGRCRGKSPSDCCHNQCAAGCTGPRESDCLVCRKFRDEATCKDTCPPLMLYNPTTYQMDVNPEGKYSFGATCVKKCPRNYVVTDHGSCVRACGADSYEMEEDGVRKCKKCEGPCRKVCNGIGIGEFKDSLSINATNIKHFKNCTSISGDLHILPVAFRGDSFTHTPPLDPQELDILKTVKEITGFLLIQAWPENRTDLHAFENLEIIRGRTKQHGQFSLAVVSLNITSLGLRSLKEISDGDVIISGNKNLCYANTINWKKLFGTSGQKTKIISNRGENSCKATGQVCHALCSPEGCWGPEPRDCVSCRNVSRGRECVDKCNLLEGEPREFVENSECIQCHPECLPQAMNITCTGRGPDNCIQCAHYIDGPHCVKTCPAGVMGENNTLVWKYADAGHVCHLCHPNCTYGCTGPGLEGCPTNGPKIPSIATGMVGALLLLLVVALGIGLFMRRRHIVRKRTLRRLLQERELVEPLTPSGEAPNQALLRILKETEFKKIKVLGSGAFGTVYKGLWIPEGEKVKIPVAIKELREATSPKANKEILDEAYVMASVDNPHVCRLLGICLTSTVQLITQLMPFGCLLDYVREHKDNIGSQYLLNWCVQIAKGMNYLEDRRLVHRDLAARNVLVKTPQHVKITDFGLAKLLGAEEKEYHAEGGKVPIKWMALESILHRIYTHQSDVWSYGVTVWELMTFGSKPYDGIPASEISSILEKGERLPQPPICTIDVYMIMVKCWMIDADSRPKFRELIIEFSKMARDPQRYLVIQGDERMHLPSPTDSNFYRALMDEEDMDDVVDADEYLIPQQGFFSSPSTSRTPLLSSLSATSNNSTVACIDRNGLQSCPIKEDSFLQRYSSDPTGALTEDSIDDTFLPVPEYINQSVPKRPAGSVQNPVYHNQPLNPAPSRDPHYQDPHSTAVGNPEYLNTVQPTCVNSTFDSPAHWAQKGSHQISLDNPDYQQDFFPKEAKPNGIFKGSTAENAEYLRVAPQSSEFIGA
Procedure, shortened: (§1)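 Commercial (Ambit) competitive kinase-binding panel of 90 kinases measured the binding profile. Run under reducing conditions of 7.5 mM DTT. Binding is expressed relative to control.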

[3] = target: T1, Tyrosine-protein kinase ZAP-70 (Homo sapiens) (UniProt P43403); assay: Ratio of staurosporine to compound binding affinity to human ZAP70 in presence of DTT
T1 sequence (whole entry): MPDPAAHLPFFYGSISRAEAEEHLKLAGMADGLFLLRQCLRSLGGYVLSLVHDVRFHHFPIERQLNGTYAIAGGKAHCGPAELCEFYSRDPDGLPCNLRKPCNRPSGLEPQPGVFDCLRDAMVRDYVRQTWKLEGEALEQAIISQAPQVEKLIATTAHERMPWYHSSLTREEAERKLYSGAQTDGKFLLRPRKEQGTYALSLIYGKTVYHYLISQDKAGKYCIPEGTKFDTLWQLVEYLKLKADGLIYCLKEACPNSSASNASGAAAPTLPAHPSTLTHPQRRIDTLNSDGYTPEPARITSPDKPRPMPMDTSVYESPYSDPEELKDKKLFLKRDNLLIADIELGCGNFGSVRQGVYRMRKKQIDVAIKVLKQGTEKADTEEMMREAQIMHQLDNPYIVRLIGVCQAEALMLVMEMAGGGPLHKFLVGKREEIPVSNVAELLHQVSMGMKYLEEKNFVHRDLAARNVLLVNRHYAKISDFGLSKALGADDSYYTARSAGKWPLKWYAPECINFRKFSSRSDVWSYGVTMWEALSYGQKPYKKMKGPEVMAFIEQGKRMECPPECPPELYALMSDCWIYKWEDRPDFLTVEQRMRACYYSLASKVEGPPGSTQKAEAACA

[4] = system: Serine/threonine-protein kinase B-raf (Homo sapiens), P15056 [V600E]; assay: Binding affinity to human BRAF V600E mutant at 500 nM by cell-based competition binding assay relative to control in presence of DTT
Chain of Serine/threonine-protein kinase B-raf (Homo sapiens), P15056 [V600E] (P15056 whole entry V600E): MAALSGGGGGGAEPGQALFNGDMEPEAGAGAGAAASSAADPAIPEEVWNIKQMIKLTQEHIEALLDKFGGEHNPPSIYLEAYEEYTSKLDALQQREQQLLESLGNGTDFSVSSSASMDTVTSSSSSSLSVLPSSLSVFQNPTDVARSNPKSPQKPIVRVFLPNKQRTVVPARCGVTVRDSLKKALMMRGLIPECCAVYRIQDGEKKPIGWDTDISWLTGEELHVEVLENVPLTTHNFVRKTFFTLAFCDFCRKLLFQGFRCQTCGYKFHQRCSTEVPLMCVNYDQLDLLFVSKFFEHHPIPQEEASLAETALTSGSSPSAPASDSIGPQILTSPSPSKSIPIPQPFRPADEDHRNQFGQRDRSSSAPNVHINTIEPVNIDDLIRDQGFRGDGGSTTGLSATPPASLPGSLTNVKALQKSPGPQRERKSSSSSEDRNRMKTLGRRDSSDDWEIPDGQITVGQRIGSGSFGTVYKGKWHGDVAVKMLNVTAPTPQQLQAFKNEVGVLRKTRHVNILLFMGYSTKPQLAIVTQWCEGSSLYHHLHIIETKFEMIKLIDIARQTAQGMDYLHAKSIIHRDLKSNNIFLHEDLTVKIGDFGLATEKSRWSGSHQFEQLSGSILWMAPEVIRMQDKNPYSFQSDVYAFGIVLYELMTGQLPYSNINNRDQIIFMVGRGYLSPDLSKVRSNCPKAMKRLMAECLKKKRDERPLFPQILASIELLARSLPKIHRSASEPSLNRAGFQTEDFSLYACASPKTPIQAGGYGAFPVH
Procedure, shortened: (§2)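 Kinase binding profiling ran on a commercial (Ambit) competitive binding screen against a panel of 90 kinases. The screen used reducing conditions with 7.5 mM DTT. To withstand the DTT, the bivalent ligand was tested as its amide isostere, with the disulfide replaced. A staurosporine derivative carrying a 3 β-alanine linker was run as the reference compound.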

[5] = target: Serine/threonine-protein kinase PAK 4 (Homo sapiens) (UniProt O96013); assay: Binding affinity to human PAK4 at 500 nM by cell-based competition binding assay relative to control in presence of DTT
Chain of Serine/threonine-protein kinase PAK 4 (Homo sapiens) (O96013 whole entry, looked up): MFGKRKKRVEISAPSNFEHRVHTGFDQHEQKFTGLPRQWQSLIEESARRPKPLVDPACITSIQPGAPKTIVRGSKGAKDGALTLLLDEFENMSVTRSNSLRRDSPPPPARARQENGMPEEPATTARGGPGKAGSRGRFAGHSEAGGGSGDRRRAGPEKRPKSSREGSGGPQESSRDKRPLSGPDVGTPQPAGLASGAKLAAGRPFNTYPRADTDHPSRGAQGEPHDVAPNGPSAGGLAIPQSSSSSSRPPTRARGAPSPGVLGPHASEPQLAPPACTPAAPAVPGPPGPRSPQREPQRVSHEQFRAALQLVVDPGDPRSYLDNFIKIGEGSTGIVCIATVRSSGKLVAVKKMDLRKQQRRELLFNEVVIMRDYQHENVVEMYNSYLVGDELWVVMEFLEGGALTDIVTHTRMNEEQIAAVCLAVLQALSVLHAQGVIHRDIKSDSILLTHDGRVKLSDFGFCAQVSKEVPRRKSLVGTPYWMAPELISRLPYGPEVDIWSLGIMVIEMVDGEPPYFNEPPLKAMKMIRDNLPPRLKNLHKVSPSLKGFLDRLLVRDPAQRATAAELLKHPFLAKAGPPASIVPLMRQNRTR

[6] = target: T2, Serine/threonine-protein kinase Chk1 (Homo sapiens) (UniProt O14757); assay: Binding affinity to human CHEK1 at 200 nM by cell-based competition binding assay relative to control in presence of DTT; procedure, shortened: as §1
T2 sequence (whole entry): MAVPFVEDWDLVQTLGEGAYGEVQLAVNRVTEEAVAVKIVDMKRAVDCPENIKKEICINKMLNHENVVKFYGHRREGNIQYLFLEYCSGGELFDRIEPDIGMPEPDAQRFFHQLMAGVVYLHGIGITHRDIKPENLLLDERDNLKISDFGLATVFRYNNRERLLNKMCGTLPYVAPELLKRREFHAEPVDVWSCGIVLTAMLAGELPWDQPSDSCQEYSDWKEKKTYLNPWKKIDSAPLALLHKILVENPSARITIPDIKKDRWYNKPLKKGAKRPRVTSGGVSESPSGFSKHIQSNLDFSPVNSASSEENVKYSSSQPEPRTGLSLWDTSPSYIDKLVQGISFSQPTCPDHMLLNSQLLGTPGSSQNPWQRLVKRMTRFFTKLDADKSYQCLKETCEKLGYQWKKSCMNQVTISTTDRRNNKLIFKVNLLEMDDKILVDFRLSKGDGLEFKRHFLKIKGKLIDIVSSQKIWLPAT

[7] = target: T3, Aurora kinase A (Homo sapiens) (UniProt O14965); assay: Binding affinity to human aurora kinase A at 200 nM by cell-based competition binding assay relative to control in presence of DTT
T3 sequence (whole entry): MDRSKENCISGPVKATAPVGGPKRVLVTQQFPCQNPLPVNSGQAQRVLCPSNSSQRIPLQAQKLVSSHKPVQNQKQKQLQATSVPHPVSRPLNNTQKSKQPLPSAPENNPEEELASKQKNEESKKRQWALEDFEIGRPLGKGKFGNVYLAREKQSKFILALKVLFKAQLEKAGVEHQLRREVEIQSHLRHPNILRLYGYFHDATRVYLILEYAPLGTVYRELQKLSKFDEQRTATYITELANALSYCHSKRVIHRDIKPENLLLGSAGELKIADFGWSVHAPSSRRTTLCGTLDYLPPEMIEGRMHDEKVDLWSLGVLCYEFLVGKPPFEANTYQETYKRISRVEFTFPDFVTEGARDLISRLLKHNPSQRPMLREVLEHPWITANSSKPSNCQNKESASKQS

[8] = target: Serine/threonine-protein kinase PAK 2 (Homo sapiens) (UniProt Q13177); assay: Binding affinity to human PAK2 at 200 nM by cell-based competition binding assay relative to control in presence of DTT
[9] = system: Tyrosine-protein kinase ABL1 (Homo sapiens), P00519 [T315I]; assay: Binding affinity to human ABL1 T315I mutant at 200 nM by cell-based competition binding assay relative to control in presence of DTT; procedure, shortened: as §2
[10] = target: Phosphatidylinositol 4-phosphate 3-kinase C2 domain-containing subunit beta (Homo sapiens) (UniProt O00750); assay: Binding affinity to human PIK3C2beta at 50 nM by cell-based competition binding assay relative to control in presence of DTT
[11] = target: Ephrin type-A receptor 2 (Homo sapiens) (UniProt P29317); assay: Binding affinity to human EPHA2 at 50 nM by cell-based competition binding assay relative to control in presence of DTT; procedure, shortened: as §1
[12] = target: Fibroblast growth factor receptor 3 (Homo sapiens) (UniProt P22607); assay: Binding affinity to human FGFR3 at 50 nM by cell-based competition binding assay relative to control in presence of DTT; procedure, shortened: as §1
Chain of Fibroblast growth factor receptor 3 (Homo sapiens) (P22607 23-806 limits assumed): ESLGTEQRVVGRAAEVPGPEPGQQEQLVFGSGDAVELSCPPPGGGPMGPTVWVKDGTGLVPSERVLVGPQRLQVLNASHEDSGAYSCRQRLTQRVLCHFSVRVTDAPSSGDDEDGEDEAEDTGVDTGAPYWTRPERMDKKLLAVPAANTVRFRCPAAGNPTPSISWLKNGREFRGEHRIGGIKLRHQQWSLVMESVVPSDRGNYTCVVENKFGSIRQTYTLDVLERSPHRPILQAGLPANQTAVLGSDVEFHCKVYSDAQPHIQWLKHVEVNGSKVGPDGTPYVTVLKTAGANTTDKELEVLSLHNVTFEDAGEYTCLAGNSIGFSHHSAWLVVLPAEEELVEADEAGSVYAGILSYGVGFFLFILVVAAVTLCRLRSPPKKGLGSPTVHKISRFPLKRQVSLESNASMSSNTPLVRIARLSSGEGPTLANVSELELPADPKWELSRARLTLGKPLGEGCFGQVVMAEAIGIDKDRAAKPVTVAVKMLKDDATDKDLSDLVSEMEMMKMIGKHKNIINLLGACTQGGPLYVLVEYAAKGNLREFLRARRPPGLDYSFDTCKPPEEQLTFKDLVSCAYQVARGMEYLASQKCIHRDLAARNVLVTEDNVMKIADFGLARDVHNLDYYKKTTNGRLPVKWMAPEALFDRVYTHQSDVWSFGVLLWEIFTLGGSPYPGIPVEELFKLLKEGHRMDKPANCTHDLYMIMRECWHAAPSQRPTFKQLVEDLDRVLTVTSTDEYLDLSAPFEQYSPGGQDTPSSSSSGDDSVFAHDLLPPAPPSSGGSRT

[13] = target: Vascular endothelial growth factor receptor 2 (Homo sapiens) (UniProt P35968); assay: Binding affinity to human VEGFR2 at 50 nM by cell-based competition binding assay relative to control in presence of DTT
Chain of Vascular endothelial growth factor receptor 2 (Homo sapiens) (P35968 whole entry): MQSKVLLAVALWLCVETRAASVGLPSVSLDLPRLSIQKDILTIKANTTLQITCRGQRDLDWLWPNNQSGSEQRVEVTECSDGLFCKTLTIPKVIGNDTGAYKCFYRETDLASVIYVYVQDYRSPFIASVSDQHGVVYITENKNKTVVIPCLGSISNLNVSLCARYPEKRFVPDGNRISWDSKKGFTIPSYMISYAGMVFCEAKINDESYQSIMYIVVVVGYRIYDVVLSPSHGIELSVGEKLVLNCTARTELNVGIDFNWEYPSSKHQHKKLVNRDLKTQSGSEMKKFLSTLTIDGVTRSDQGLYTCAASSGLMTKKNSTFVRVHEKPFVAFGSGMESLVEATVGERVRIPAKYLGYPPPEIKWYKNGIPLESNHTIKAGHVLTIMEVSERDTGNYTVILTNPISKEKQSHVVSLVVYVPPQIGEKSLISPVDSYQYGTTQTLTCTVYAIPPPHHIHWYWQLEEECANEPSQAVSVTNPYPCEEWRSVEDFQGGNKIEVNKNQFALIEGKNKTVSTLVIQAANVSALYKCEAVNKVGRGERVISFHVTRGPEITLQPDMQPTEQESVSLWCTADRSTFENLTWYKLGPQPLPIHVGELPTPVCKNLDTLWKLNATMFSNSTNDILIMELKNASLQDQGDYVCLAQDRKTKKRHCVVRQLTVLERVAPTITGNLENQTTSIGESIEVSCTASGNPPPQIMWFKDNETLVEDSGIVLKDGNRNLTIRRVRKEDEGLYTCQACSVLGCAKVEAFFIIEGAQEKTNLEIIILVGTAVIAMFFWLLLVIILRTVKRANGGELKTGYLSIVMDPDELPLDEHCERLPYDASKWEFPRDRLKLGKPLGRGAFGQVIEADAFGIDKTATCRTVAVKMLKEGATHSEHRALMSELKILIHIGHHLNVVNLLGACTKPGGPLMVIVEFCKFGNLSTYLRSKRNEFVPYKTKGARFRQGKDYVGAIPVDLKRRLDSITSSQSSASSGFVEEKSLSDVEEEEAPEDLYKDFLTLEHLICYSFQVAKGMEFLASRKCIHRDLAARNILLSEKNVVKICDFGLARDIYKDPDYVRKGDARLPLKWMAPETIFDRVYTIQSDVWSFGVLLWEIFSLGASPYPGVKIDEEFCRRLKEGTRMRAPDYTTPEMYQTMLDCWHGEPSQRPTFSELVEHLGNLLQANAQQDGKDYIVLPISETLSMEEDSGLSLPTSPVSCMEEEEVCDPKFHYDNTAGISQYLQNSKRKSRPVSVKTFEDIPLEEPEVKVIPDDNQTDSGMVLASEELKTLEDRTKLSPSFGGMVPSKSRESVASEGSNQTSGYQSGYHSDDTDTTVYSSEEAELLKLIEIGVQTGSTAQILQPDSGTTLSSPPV

[14] = target: Cyclin-dependent kinase 9 (Homo sapiens) (UniProt P50750); assay: Binding affinity to human CDK9 at 50 nM by cell-based competition binding assay relative to control in presence of DTT; procedure, shortened: as §1
Chain of Cyclin-dependent kinase 9 (Homo sapiens) (P50750 whole entry): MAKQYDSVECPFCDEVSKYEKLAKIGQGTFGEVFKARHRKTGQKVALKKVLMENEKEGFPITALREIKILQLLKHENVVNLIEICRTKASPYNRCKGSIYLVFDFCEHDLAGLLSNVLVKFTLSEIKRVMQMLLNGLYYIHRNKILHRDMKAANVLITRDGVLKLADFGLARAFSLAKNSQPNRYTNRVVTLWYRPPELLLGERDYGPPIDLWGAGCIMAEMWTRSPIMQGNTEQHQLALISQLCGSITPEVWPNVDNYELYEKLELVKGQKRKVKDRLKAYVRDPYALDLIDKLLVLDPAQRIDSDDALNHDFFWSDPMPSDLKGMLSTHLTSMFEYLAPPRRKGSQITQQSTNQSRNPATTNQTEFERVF

- Activity [1]: 95%
- Activity [2]: 54%
- Selectivity ratio [3]: 3
- Activity [4]: 94%
- Activity [5]: 34%
SMILES: CO[C@@H]1[C@H](N(C)C(=O)CCC(=O)NCCC(=O)NCCC(=O)NCCC(N)=O)C[C@H]2O[C@]1(C)n1c3ccccc3c3c4c(c5c6ccccc6n2c5c31)C(=O)NC4

- Activity [6]: 60%
- Activity [7]: 19%
- Activity [8]: 36%
- Activity [9]: 78%
SMILES: CO[C@@H]1[C@H](N(C)C(=O)CCC(=O)NCCC(=O)NCCC(=O)NCCC(=O)NCCC(=O)NCCC(=O)NCCC(=O)NCCC(=O)N[C@H]2CSSC[C@@H](C(=O)NCC(N)=O)NC(=O)CNC(=O)[C@H](Cc3ccccc3)NC(=O)[C@H](C(C)C)NC(=O)[C@H](CCCNC(=N)N)NC(=O)[C@H](Cc3ccccc3)NC(=O)[C@H](C(C)C)NC2=O)C[C@H]2O[C@]1(C)n1c3ccccc3c3c4c(c5c6ccccc6n2c5c31)C(=O)NC4 ({Staurosporine-Suc-βAla-βAla-βAla-βAla-βAla-βAla-βAla}-CVFRVFGCG-NH2; disulfide 1-8)

- Activity [10]: 100%
- Activity [11]: 99%
- Activity [12]: 100%
- Activity [13]: 91%
- Activity [14]: 99%
SMILES: CO[C@@H]1[C@H](N(C)C(=O)CCC(=O)NCCC(=O)NCCC(=O)NCCC(=O)NCCC(=O)NCCC(=O)NCCC(=O)NCCC(=O)N[C@H]2CNC(=O)C[C@@H](C(N)=O)NC(=O)CNC(=O)[C@H](Cc3ccccc3)NC(=O)[C@H](C(C)C)NC(=O)[C@H](CCCNC(=N)N)NC(=O)[C@H](Cc3ccccc3)NC(=O)[C@H](C(C)C)NC2=O)C[C@H]2O[C@]1(C)n1c3ccccc3c3c4c(c5c6ccccc6n2c5c31)C(=O)NC4 ({Staurosporine-Suc-βAla-βAla-βAla-βAla-βAla-βAla-βAla}-[Dap]VFRVFGD-NH2; lactam 1-8)
